Reference: ChEMBL document CHEMBL1131108, “Phenothiazine inhibitors of trypanothione reductase as potential antitrypanosomal and antileishmanial drugs” (J Med Chem, 1998)

What was measured:
[1] = target: T1, Glutathione reductase, mitochondrial (Homo sapiens, UniProt P00390); assay: Inhibitory activity against human erythrocyte glutathione reductase; '*' indicates No inhibition
T1 sequence (P00390 whole entry): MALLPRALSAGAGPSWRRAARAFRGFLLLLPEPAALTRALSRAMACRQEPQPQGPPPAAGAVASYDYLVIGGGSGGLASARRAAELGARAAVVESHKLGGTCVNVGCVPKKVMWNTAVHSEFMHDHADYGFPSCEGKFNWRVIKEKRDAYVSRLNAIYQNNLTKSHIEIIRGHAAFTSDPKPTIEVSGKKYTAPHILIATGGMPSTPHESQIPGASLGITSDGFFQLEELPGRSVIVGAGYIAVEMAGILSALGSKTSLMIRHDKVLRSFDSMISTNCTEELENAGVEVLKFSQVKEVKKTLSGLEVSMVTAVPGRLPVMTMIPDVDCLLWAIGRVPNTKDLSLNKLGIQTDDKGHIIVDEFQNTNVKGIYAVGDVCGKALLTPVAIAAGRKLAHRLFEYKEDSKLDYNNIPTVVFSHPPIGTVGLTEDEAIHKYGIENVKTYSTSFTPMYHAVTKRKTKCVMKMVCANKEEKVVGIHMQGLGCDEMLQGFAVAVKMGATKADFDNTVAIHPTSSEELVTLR
Method in brief: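 Enzyme was isolated from human erythrocytes and assayed spectrophotometrically at 340 nm under literature conditions. Compounds were tested up to 1 mM, or 0.1 mM where solubility was limited.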

Trypanothione reductase [2] = target: T2, Trypanothione reductase (Trypanosoma cruzi, UniProt P28593); assay: Inhibitory activity against recombinant Trypanosoma cruzi (Trypanosoma cruzi) Trypanothione reductase; details: read-out: I50
T2 sequence (P28593 whole entry): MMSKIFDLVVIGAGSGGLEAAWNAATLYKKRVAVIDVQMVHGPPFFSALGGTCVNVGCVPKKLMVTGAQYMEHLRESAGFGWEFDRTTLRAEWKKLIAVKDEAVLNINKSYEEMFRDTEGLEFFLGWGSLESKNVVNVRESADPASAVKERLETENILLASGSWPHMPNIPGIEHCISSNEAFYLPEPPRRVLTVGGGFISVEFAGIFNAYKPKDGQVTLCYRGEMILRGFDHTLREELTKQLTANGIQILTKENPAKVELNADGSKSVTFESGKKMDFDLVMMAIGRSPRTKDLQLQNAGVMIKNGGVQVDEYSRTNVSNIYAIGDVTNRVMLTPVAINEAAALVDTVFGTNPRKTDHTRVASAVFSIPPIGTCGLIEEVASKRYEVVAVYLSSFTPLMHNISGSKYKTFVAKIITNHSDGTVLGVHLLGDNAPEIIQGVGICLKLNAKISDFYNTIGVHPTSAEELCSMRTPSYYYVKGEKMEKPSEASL
Method in brief: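 Recombinant T. cruzi TR, overexpressed in E. coli JM109 and homogeneous by SDS-PAGE, was used at about 0.3 µg/mL. Assay at 25 °C in 0.02 M HEPES pH 7.25 with 0.15 M KCl, 1 mM EDTA, 0.12 mM trypanothione disulfide and 0.1 mM NADPH, read at 340 nm. I50 came from nonlinear least-squares fitting of velocity versus inhibitor concentration using the linear competitive inhibition equation.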

Mus musculus [3] = organism: Mus musculus; assay: Effective dose against Leishmania donovani (Leishmania donovani) amastigotes in mouse peritoneal macrophages; assay type: functional; details: read-out: ED50 (the source's name)
Method in brief: (§1)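 Mouse peritoneal macrophages kept on chamber slides in RPMI 1640 with 10% heat-inactivated foetal calf serum, 37 °C, 5% CO2, and infected with L. donovani MHOM/ET/69/L82 amastigotes taken from infected hamster spleens. After 24 h, compounds were added in a 3-fold dilution series in quadruplicate for 5 days. Slides were methanol-fixed and Giemsa-stained, then scored for the proportion of infected macrophages.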

Mus musculus [4] = organism: Mus musculus; assay: Effective dose against Trypanosoma cruzi (Trypanosoma cruzi) trypomastigotes in mouse peritoneal macrophages; assay type: functional; details: read-out: ED50 (the source's name)
Trypanosoma brucei [5] = assay: Effective dose against Trypanosoma brucei) bloodstream form trypomastigotes; <3, >1; details: read-out: ED50 (the source's name)
Trypanosoma brucei [6] = assay: Effective dose against Trypanosoma brucei) bloodstream form trypomastigotes; details: read-out: ED50 (the source's name)
Mus musculus [7] = organism: Mus musculus; assay: Effective dose against Trypanosoma cruzi (Trypanosoma cruzi) trypomastigotes in mouse peritoneal macrophages; Range is 10-30 uM; assay type: functional; details: read-out: ED50 (the source's name)
Trypanosoma brucei [8] = assay: Effective dose against Trypanosoma brucei) bloodstream form trypomastigotes in HMI-9 medium; details: read-out: ED50 (the source's name)
Trypanothione reductase [9] = target: T2, Trypanothione reductase; assay: Inhibitory activity against recombinant Trypanosoma cruzi (Trypanosoma cruzi) Trypanothione reductase (linear competitive type)
Mus musculus [10] = organism: Mus musculus; assay: Effective dose against Trypanosoma […]) trypomastigotes in mouse peritoneal macrophages; assay type: functional; details: read-out: ED50 (the source's name)
Mus musculus [11] = organism: Mus musculus; assay: Effective dose against Trypanosoma uM; assay type: functional
Mus musculus [12] = organism: Mus musculus; assay: Effective dose against Leishmania donovani (Leishmania donovani) amastigotes in mouse peritoneal macrophages; Range is 10-30 uM; assay type: functional; details: read-out: ED50 (the source's name); method in brief: as §1

Row | I50 [1] | IC50 (Trypanothione reductase [2]) | EC50 (Mus musculus [3]) | SMILES | EC50 (Mus musculus [4]) | further results
1 | Not Active | 1030 µM | – | CNCCCN1c2ccccc2Sc2ccccc21 | – | –
2 | Not Active | 139 µM | 10 µM | NCCCN1c2ccccc2Sc2ccc(Cl)cc21 [NOR2-CHLORPROMAZINE] | 5.9 µM | EC50 (Trypanosoma brucei [5]): < 3 µM
3 | Not Active | 1410 µM | 3.3 µM | NCCCN1c2ccccc2Sc2ccccc21 | 54.9 µM | EC50 (Trypanosoma brucei [6]): 3.83 µM
4 | – | 145 µM | > 30 µM | CN(C)CCCN1c2ccccc2Sc2ccc(/C=N/O)cc21 | – | EC50 (Mus musculus [7]): 10 µM; EC50 (Trypanosoma brucei [8]): 7.35 µM
5 | – | 862 µM | – | O=C(CCl)N1c2ccccc2Sc2ccc(Cl)cc21 | – | –
6 | – | 307 µM | – | N=C(N)CCN1c2ccccc2Sc2ccc(Cl)cc21 | – | –
7 | – | 992 µM | – | N=C(N)CCN1c2ccccc2Sc2ccccc21 | – | –
8 | Not Active | 271 µM | – | CC(CN1c2ccccc2Sc2ccccc21)N(C)C (configuration not stated) [PROMETHAZINE] | – | Ki (Trypanothione reductase [9]): 216 µM
9 | Not Active | 3910 µM | – | CN(C)CCCN1c2ccccc2Sc2ccc(C(=O)O)cc21 | – | –
10 | Not Active | 150 µM | – | CN(C)CCN1c2ccccc2Sc2ccc(Cl)cc21 [CHOLRPHENETHAZINE] | – | –
11 | – | 251 µM | 5.97 µM | O=C(CBr)N1c2ccccc2Sc2ccc(Cl)cc21 | – | EC50 (Mus musculus [7]): 10 µM; EC50 (Trypanosoma brucei [8]): 0.97 µM
12 | Not Active | 81.3 µM | – | CCN(CC)CCN1c2ccccc2Sc2ccc(Cl)cc21 | – | –
13 | – | 301 µM | – | CCCC(=O)c1ccc2c(c1)N(CCCN(C)C)c1ccccc1S2 | > 30 µM | EC50 (Mus musculus [12]): 10 µM; EC50 (Trypanosoma brucei [8]): 3.26 µM
14 | Not Active | 249 µM | – | CC(CN(C)C)CN1c2ccccc2Sc2ccccc21 (configuration not stated) [METHYLPROMAZINE] | – | Ki (Trypanothione reductase [9]): 127 µM

More lines, now with the values behind:

Row | SMILES | I50 [1] | IC50 (Trypanothione reductase [2]) | EC50 (Mus musculus [3]) | EC50 (Mus musculus [4]) | further results
15 | O=C(CCC(=O)N1c2ccccc2Sc2ccc(Cl)cc21)NCc1ccccc1 | – | 188 µM | > 30 µM | > 30 µM | EC50 (Trypanosoma brucei [8]): > 30 µM
16 | CCN(CC)CCCCCC(=O)N1c2ccccc2Sc2ccc(Cl)cc21 | – | 457 µM | – | – | –
17 | CC(=O)c1ccc2c(c1)N(CCCN(C)C)c1cc(Cl)ccc1S2 | – | 175 µM | 12.1 µM | > 30 µM | EC50 (Trypanosoma brucei [8]): 1.29 µM
18 | OCCN1CCN(CCCN2c3ccccc3Sc3ccc(C(F)(F)F)cc32)CC1 [FLUPHENAZINE] | Not Active | 73.7 µM | > 30 µM | > 30 µM | Ki (Trypanothione reductase [9]): 21.2 µM; EC50 (Trypanosoma brucei [6]): > 30 µM
19 | CC(=O)c1ccc2c(c1)N(C(C)=O)c1cc(Cl)ccc1S2 | – | 402 µM | > 30 µM | > 30 µM | EC50 (Trypanosoma brucei [8]): > 30 µM
20 | CN(C)CCCN1c2ccccc2[S+]([O-])c2ccc(Cl)cc21 (configuration not stated) [CHLOROPROMAZINE SULFOXIDE] | Not Active | 76.6 µM | – | – | –
21 | CCN(CC)CCC(=O)N1c2ccccc2Sc2ccc(Cl)cc21 [CHLORACYZINE] | – | 802 µM | – | – | –
22 | CN(C)CCCN1c2ccccc2Sc2ccc(COc3ccc(C(C)(C)C)cc3)cc21 | Not Active | 161 µM | > 30 µM | > 30 µM | EC50 (Trypanosoma brucei [6]): > 30 µM
23 | C/C(=N\OCc1ccccc1)c1ccc2c(c1)N(CCCN(C)C)c1cc(Cl)ccc1S2 | – | 199 µM | 6.78 µM | > 30 µM | EC50 (Mus musculus [10]): 3.5 µM
24 | CN1CCN(CCCN2c3ccccc3Sc3ccc(C(F)(F)F)cc32)CC1 [TRIFLUOPERAZINE] | Not Active | 72 µM | – | – | Ki (Trypanothione reductase [9]): 23 µM
25 | CC(=O)c1ccc2c(c1)N(CCCN(C)C)c1cc(C(C)=O)ccc1S2 | – | 472 µM | > 30 µM | > 30 µM | ED50 (Mus musculus [11]): 10 µM
